Activity calls are given as the source filed them. No cut-off for these calls is given here.
Columns and labels:
[1] = tested on: OVCAR-3; test: Growth inhibition of human OVCAR3 cells at 10 uM after 48 hrs by sulforhodamine B assay relative to control; assay type: functional; conditions: OVCAR-3, 48 h, values are per cent of control
Method in brief: (§1)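 NCI-60 single-dose screen. Cells exposed to 10⁻⁵ M or to vehicle for 48 h. Growth measured by sulforhodamine B optical density before and after exposure. Reported as percent growth relative to vehicle control and to time-zero cell number; negative values indicate cell kill.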

[2] = tested on: A498; test: Growth inhibition of human A498 cells at 10 uM after 48 hrs by sulforhodamine B assay relative to control; assay type: functional; conditions: A498, 48 h, values are per cent of control; method in brief: as §1
[3] = tested on: MDA-MB-435; test: Growth inhibition of human MDA-MB-435 cells at 10 uM after 48 hrs by sulforhodamine B assay relative to control; assay type: functional; conditions: MDA-MB-435, 48 h, values are per cent of control; method in brief: as §1
[4] = tested on: SK-MEL-5; test: Growth inhibition of human SK-MEL-5 cells at 10 uM after 48 hrs by sulforhodamine B assay relative to control; assay type: functional; conditions: SK-MEL-5, 48 h, values are per cent of control; method in brief: as §1
[5] = tested on: SF-539; test: Growth inhibition of human SF539 cells at 10 uM after 48 hrs by sulforhodamine B assay relative to control; assay type: functional; conditions: SF-539, 48 h, values are per cent of control; method in brief: as §1
[6] = tested on: DU-145; test: Growth inhibition of human DU145 cells at 10 uM after 48 hrs by sulforhodamine B assay relative to control; assay type: functional; conditions: DU-145, 48 h, values are per cent of control; method in brief: as §1
[7] = tested on: NCI-H460; test: Growth inhibition of human NCI-H460 cells at 10 uM after 48 hrs by sulforhodamine B assay relative to control; assay type: functional; conditions: NCI-H460, 48 h, values are per cent of control; method in brief: as §1
[8] = tested on: NCI-H522; test: Growth inhibition of human NCI-H522 cells at 10 uM after 48 hrs by sulforhodamine B assay relative to control; assay type: functional; conditions: NCI-H522, 48 h, values are per cent of control; method in brief: as §1
[9] = tested on: KM12; test: Growth inhibition of human KM12 cells at 10 uM after 48 hrs by sulforhodamine B assay relative to control; assay type: functional; conditions: KM12, 48 h, values are per cent of control; method in brief: as §1
[10] = biological target: Tubulin (Homo sapiens) (UniProt P68371+Q9H4B7+P0DPH7+P68366+Q13509+Q71U36+P04350+Q3ZCM7+P07437+P68363+Q9BQE3+Q6PEY2+Q13885+Q9BVA1+Q9BUF5); test: Inhibition of tubulin (unknown origin) polymerization at 2 uM by immunoblot analysis; assay type: protein-complex assay
Method in brief: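 Cell-based assay. Cells were treated with compound at 1.0 and 2.0 μM. Polymerized tubulin (pellet) was separated from unpolymerized tubulin (supernatant), and both fractions were immunoblotted with anti-tubulin antibody.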

Row | SMILES | growth, % of control at 10 µM [1] | growth, % of control at 10 µM [2] | growth, % of control at 10 µM [3] | growth, % of control at 10 µM [4] | growth, % of control at 10 µM [5] | growth, % of control at 10 µM [6] | growth, % of control at 10 µM [7] | growth, % of control at 10 µM [8] | growth, % of control at 10 µM [9] | inhibition [10]
1 | COc1ccc(/C(=C/c2cc(OC)c(OC)c(OC)c2)c2nnn[nH]2)cc1OC | 118% | 89.5% | 102% | 96.4% | 96.2% | 106% | 106% | 90.2% | 99.8% | 
2 | COc1ccc(/C=C(/c2cc(OC)c(OC)c(OC)c2)c2nnn[nH]2)cc1 | 113% | 102% | 100% | 94.1% |  | 108% | 110% | 90.3% | 102% | Active
3 | COc1ccc(/C=C(/c2ccc([N+](=O)[O-])cc2)c2nnn[nH]2)c2ccccc12 | 112% | 112% | 105% | 97.1% | 104% | 113% | 103% | 89.4% | 111% | Active

Reference: ChEMBL document CHEMBL4371053, “A novel tetrazole analogue of resveratrol is a potent anticancer agent” (Bioorg Med Chem Lett, 2019)
